The text below walks through data of ChEMBL document CHEMBL1139486, “Novel benzopyridothiadiazepines as potential active antitumor agents” (J Med Chem, 2005).

Experiment [1] deals with L1210. As to the kind of experiment: Antiproliferative activity against mouse L1210 cells after 48 hrs relative control. The class given is functional, cell-based. Particulars: L1210, 48 h. An outline of the steps:
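L1210 cells grown in RPMI 1640 with 10% fetal calf serum, 2 mM L-glutamine, penicillin/streptomycin and 10 mM HEPES (pH 7.4). Cells were exposed 48 h to graded drug concentrations, then MTT was added for 4 h at 37 °C. Formazan was dissolved in DMSO and OD read at 540 nm. IC50 came from linear regression on the linear part of the dose-response curve, in triplicate.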

Experiment [2] has as its system L1210. The experiment can be described thus: Cell cycle perturbations in mouse L1210 cells assessed as accumulation in G1 phase after 21 hrs at 5 uM relative to control. The format is functional. An outline of the steps:
(§1)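 L1210 cells in RPMI 1640 with 10% fetal calf serum, 2 mM L-glutamine, antibiotics and 10 mM HEPES (pH 7.4) were exposed for 21 h (two doubling times). They were fixed in 70% ethanol and stained 30 min at 20 °C in D-PBS with […] RNAse and […] propidium iodide. 10⁴ cells per sample were analysed by flow cytometry for % G1, S, G2+M and 8N.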

In experiment [3] the test system is L1210. As to the kind of experiment: Cell cycle perturbations in mouse L1210 cells assessed as accumulation in S phase after 21 hrs at 5 uM relative to control. The class given is functional. In a few lines: as §1
Experiment [4] deals with L1210. As to the kind of experiment: Cell cycle perturbations in mouse L1210 cells assessed as accumulation in G2+M phase after 21 hrs at 5 uM relative to control. The format is functional. In a few lines:
as §1

For experiment [5], the system named is L1210. As to the kind of experiment: Cell cycle perturbations in mouse L1210 cells assessed as accumulation in 8N phase after 21 hrs at 5 uM relative to control. The format is functional. An outline of the steps:
as §1

Experiment [6] has as its system L1210. As to the kind of experiment: Cell cycle perturbations in mouse L1210 cells assessed as accumulation in G1 phase after 21 hrs at 2 uM relative to control. The format is functional. In a few lines: as §1
The test system of experiment [7] is L1210. As to the kind of experiment: Cell cycle perturbations in mouse L1210 cells assessed as accumulation in S phase after 21 hrs at 2 uM relative to control. The class given is functional. In a few lines: as §1
Experiment [8] concerns L1210. The experiment can be described thus: Cell cycle perturbations in mouse L1210 cells assessed as accumulation in G2+M phase after 21 hrs at 2 uM relative to control. The class given is functional. An outline of the steps:
as §1

Experiment [9] concerns L1210. The experiment can be described thus: Cell cycle perturbations in mouse L1210 cells assessed as accumulation in 8N phase after 21 hrs at 2 uM relative to control. The format is functional. An outline of the steps: as §1
Experiment [10] relates to L1210. As to the kind of experiment: Cell cycle perturbations in mouse L1210 cells assessed as accumulation in G1 phase after 21 hrs at 1 uM relative to control. The class given is functional.
Experiment [11] deals with L1210. The experiment can be described thus: Cell cycle perturbations in mouse L1210 cells assessed as accumulation in 8N phase after 21 hrs at 1 uM relative to control. The format is functional.
For experiment [12], the system named is L1210. The experiment can be described thus: Cell cycle perturbations in mouse L1210 cells assessed as accumulation in G2+M phase after 21 hrs at 1 uM relative to control. The format is functional.
Experiment [13] concerns L1210. The experiment can be described thus: Cell cycle perturbations in mouse L1210 cells assessed as accumulation in S phase after 21 hrs at 1 uM relative to control. The class given is functional.

In the case of `COc1ccc(CCN2c3cc(Cl)ccc3S(=O)(=O)N(C)c3cccnc32)cc1`, in the experiment with L1210 [1], the IC50 was greater than 10 µM.

Take `COc1ccc(CCN2c3cc(Cl)ccc3N(C)S(=O)(=O)c3cccnc32)cc1`: the IC50 in the experiment on L1210 [1] was greater than 100 µM.

Take `COc1ccc(CCN2C=CC=C3C2=Nc2cc(C(F)(F)F)ccc2S(=O)(=O)N3C)cc1`: the IC50 in the experiment on L1210 [1] is greater than 10 µM.

The compound `COc1ccc(CCCN2C=CC=C3C2=Nc2ccccc2S(=O)(=O)N3C)cc1` gave an IC50 in the experiment on L1210 [1] greater than 10 µM. Same read-out and setting: next, `COc1ccc(CCCN2C=CC=C3C2=Nc2ccccc2N(C)S3(=O)=O)cc1`: 8.3 µM; `CCN(CC)CCN1c2ccccc2N(CCc2ccc(OC)cc2)c2ncccc2S1(=O)=O`: greater than 10 µM. Same read-out and setting: with `COc1ccc(CCCN2C=CC=C3C2=Nc2cc(OC)ccc2S(=O)(=O)N3C)cc1` the figure was greater than 50 µM; with `COc1ccc(CCN2c3ccc(Cl)cc3N(C)S(=O)(=O)c3cccnc32)cc1`, greater than 10 µM. Take `COc1ccc(CN2C=CC=C3C2=Nc2cc(OC)ccc2N(C)S3(=O)=O)cc1`: the IC50 with L1210 [1] is greater than 10 µM. The same measure, in the same setting: next, `COc1ccc(CN2c3ccccc3N(Cc3ccc(OC)cc3)S(=O)(=O)c3cccnc32)cc1`: greater than 100 µM; `COc1ccc(CCCN2C=CC=C3C2=Nc2cc(C)ccc2S(=O)(=O)N3C)cc1`: greater than 10 µM.

Turning to `COc1ccc(CCN2C=CC=C3C2=Nc2cc(C)ccc2S(=O)(=O)N3C)cc1`, the Activity with L1210 [2] amounted to 5%; with L1210 [3] it was 8%; in the experiment with L1210 [4] it was 19%; in the experiment on L1210 [5], 68%. The IC50 in the experiment on L1210 [1] amounted to 1.4 µM. As for `COc1ccc(CN2C=CC=C3C2=Nc2cc(Cl)ccc2N(C)S3(=O)=O)cc1`, the IC50 in the experiment with L1210 [1] was 5.4 µM. Turning to `COc1ccc(CCN2C=CC=C3C2=Nc2cc(C)ccc2N(C)S3(=O)=O)cc1`, the Activity in the experiment on L1210 [6] is reported as 2%; in the experiment with L1210 [7] it was 2%; with L1210 [8], 12%; in the experiment on L1210 [9], 84%. Also, it took 0.41 µM to reach half-maximal inhibition in the experiment on L1210 [1] (IC50). In turn, `COc1ccc(CN2c3cc(OC)ccc3N(C)S(=O)(=O)c3cccnc32)cc1` came in with an IC50 in the experiment on L1210 [1] of 8.3 µM. `COc1ccc(CN2C=CC=C3C2=Nc2ccc(Cl)cc2N(C)S3(=O)=O)cc1` displayed an IC50 in the experiment with L1210 [1] of 4.1 µM. As to `COc1cc(CCN2c3ccccc3S(=O)(=O)N(C)c3cccnc32)cc(OC)c1OC`, the IC50 with L1210 [1] was greater than 10 µM. `COc1ccc(CN2c3cc(C(F)(F)F)ccc3S(=O)(=O)N(C)c3cccnc32)cc1` returned an IC50 with L1210 [1] greater than 10 µM. Same read-out and setting: next, `COc1ccc(CN2C=CC=C3C2=Nc2cc(C)ccc2N(C)S3(=O)=O)cc1`: 9.2 µM.

In turn, `COc1ccc(CCN2C=CC=C3C2=Nc2cc(OC)ccc2S(=O)(=O)N3C)cc1` yielded an IC50 in the experiment on L1210 [1] greater than 10 µM. Same read-out and setting: with `COc1ccc(CN2C=CC=C3C2=Nc2ccc(Cl)cc2S(=O)(=O)N3C)cc1` the figure was greater than 10 µM; with `CN1C2=CC=CN(CCc3ccc(OCc4ccccc4)cc3)C2=Nc2ccccc2S1(=O)=O`, greater than 10 µM. On the same count and under the same terms, next, `COc1ccc(CN2c3cc(Cl)ccc3S(=O)(=O)N(C)c3cccnc32)cc1`: greater than 10 µM; `COc1ccc(CN2C=CC=C3C2=Nc2ccccc2S(=O)(=O)N3C)cc1`: greater than 10 µM; `COc1ccc(CCN2c3ccccc3N(C)S(=O)(=O)c3cccnc32)cc1`: greater than 10 µM. `COc1ccc(CN2C=CC=C3C2=Nc2cc(Cl)ccc2S(=O)(=O)N3C)cc1` came in with a half-maximal inhibitory concentration (IC50) in the experiment with L1210 [1] of 1.5 µM. The same measure, in the same setting: with `COc1ccc(CCN2c3ccccc3S(=O)(=O)N(C)c3cccnc32)cc1` the figure was greater than 10 µM; with `COc1ccc(CCCN2C=CC=C3C2=Nc2cc(Cl)ccc2S(=O)(=O)N3C)cc1`, greater than 10 µM; with `COc1ccc(CCCN2c3ccccc3N(C)S(=O)(=O)c3cccnc32)cc1`, greater than 10 µM. On the same count and under the same terms, with `COc1ccc(CCN2c3cc(OC)ccc3N(C)S(=O)(=O)c3cccnc32)cc1` the figure was greater than 10 µM; with `COc1ccc(CCCN2C=CC=C3C2=Nc2cc(C(F)(F)F)ccc2S(=O)(=O)N3C)cc1`, greater than 10 µM. Turning to `COc1ccc(CN2c3ccccc3N(C)S(=O)(=O)c3cccnc32)cc1`, half-maximal inhibition in the experiment on L1210 [1] (IC50) was put at 9.6 µM. Still for that read-out and setting: with `CN(C)CCOc1ccc(CCN2C=CC=C3C2=Nc2ccccc2S(=O)(=O)N3C)cc1` the figure was greater than 10 µM; with `COc1ccc(CCN2C=CC=C3C2=Nc2ccccc2N(Cc2ccc(OC)cc2)S3(=O)=O)cc1`, greater than 100 µM; with `COc1ccc(CN2c3cc(Cl)ccc3N(C)S(=O)(=O)c3cccnc32)cc1`, 8.7 µM. In turn, `COc1ccc(CN2C=CC=C3C2=Nc2cc(OC)ccc2S(=O)(=O)N3C)cc1` returned an IC50 in the experiment on L1210 [1] greater than 50 µM. The same measure, in the same setting: with `CN1C2=CC=CN(CCc3ccc(O)cc3)C2=Nc2ccccc2S1(=O)=O` the figure was greater than 10 µM. For `COc1ccc(CCN2C=CC=C3C2=Nc2cc(Cl)ccc2S(=O)(=O)N3C)cc1`, the Activity in the experiment with L1210 [2] was 7%; in the experiment with L1210 [3], 6%; in the experiment on L1210 [4], 26%; in the experiment with L1210 [5], 61%. Further, in the experiment with L1210 [1], half-maximal inhibition (IC50) required 1.3 µM.

Regarding `COc1ccc(CN2c3cc(C)ccc3S(=O)(=O)N(C)c3cccnc32)cc1`, the half-inhibitory concentration (IC50) with L1210 [1] is greater than 10 µM. Still for that read-out and setting: next, `COc1cc(CN2C=CC=C3C2=Nc2ccccc2S(=O)(=O)N3C)cc(OC)c1OC`: greater than 10 µM; `COc1cc(CN2c3ccccc3S(=O)(=O)N(C)c3cccnc32)cc(OC)c1OC`: greater than 10 µM.

In the case of `COc1cc(CCN2C=CC=C3C2=Nc2ccccc2S(=O)(=O)N3C)cc(OC)c1OC`, the IC50 in the experiment with L1210 [1] is greater than 10 µM. On the same count and under the same terms, next, `COc1ccc(CN2C=CC=C3C2=Nc2ccccc2N(Cc2ccc(OC)cc2)S3(=O)=O)cc1`: greater than 100 µM; `COc1ccc(CN2C=CC=C3C2=Nc2cc(C)ccc2S(=O)(=O)N3C)cc1`: 9 µM.

The compound `CCN(CC)CCN1c2ccccc2N=C2C(=CC=CN2CCc2ccc(OC)cc2)S1(=O)=O` displayed an IC50 with L1210 [1] greater than 10 µM. Turning to `COc1ccc(CN2C=CC=C3C2=Nc2ccccc2N(C)S3(=O)=O)cc1`, in the experiment with L1210 [1], the IC50 was greater than 10 µM. Regarding `COc1ccc(CCN2c3ccccc3N(Cc3ccc(OC)cc3)S(=O)(=O)c3cccnc32)cc1`, the IC50 with L1210 [1] was greater than 100 µM. Regarding `COc1ccc(CCN2C=CC=C3C2=Nc2cc(OC)ccc2N(C)S3(=O)=O)cc1`, the Activity in the experiment on L1210 [2] amounted to 5%; with L1210 [3], 7%; in the experiment on L1210 [4], 17%; with L1210 [5] it was 71%. This compound returned an IC50 with L1210 [1] of 1.5 µM. `COc1ccc(CN2C=CC=C3C2=Nc2cc(C(F)(F)F)ccc2S(=O)(=O)N3C)cc1` showed an IC50 in the experiment on L1210 [1] greater than 10 µM. On to `COc1ccc(CCN2C=CC=C3C2=Nc2cc(Cl)ccc2N(C)S3(=O)=O)cc1`, for which the Activity worked out at 8% with L1210 [10], 63% with L1210 [11], 19% in the experiment on L1210 [12] and 10% with L1210 [13]. In the experiment with L1210 [1], the IC50 was 0.19 µM.

As for `COc1ccc(CCCN2C=CC=C3C2=Nc2ccc(Cl)cc2S(=O)(=O)N3C)cc1`, the half-maximal inhibitory concentration (IC50) with L1210 [1] is greater than 10 µM. The same measure, in the same setting: next, `COc1ccc(CN2c3cc(C)ccc3N(C)S(=O)(=O)c3cccnc32)cc1`: 6.9 µM. Same read-out and setting: with `COc1ccc(CN2c3ccccc3S(=O)(=O)N(C)c3cccnc32)cc1` the figure was greater than 10 µM. Take `COc1ccc(CCN2c3cc(C)ccc3N(C)S(=O)(=O)c3cccnc32)cc1`: the IC50 in the experiment with L1210 [1] is greater than 10 µM.

What is called IC50 is the concentration that gives 50% inhibition.
